According to ChEMBL document CHEMBL1240369, “Antiviral efficacy of the novel compound BIT225 against HIV-1 release from human macrophages” (Antimicrob Agents Chemother, 2010):
Active and inactive are the calls of the source. The calls are words filed in the database; no cut-off is given here.

How the values were obtained:
[1] = Inhibition of Vpu ion channel in HIV1 92UG029 in human MDM assessed as inhibition of vrius release; set-up: species or system Human immunodeficiency virus 1
[2] = Cytotoxicity against human TZM-bl cells assessed as cell viability up to 20 uM by MTT assay; assay type: cell-based
[3] = Selectivity index, ratio of TC50 for human MDM cells to EC50 for HIV1 98IN017 infected in human MDM cells; assay type: toxicity, cell-based; conditions: read-out: Selectivity Index
[4] = Inhibition of Vpu ion channel in HIV1 93BR029 in human MDM assessed as inhibition of vrius release; set-up: species or system Human immunodeficiency virus 1
[5] = Selectivity index, ratio of TC50 for human MDM cells to EC50 for HIV1 93BR029 infected in human MDM cells; assay type: toxicity, cell-based; conditions: read-out: Selectivity Index
In short: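 Monocytes were adherence-isolated from seronegative PBMC and differentiated in DMEM with 10% human AB serum. Cells were infected with the R5 subtype F primary isolate (PBMC-grown). Antiviral effect was taken versus DMSO-treated controls. Toxicity was measured in parallel by MTT. The index is mean TC50 divided by mean EC50, from in-house experiments, n = 3.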

MDM [6] = assay: Inhibition of Vpu ion channel in 0.05 MOI HIV1 Ba-L chronically infected in 10-14 days differentiated human MDM cells assessed as viral inhibition after 1 day relative to control; assay type: cell-based; conditions: Human immunodeficiency virus 1
In short: (§1)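 Chronic infection model: MDM were incubated with HIV-1 Ba-L for 3 h and left 7 days unwashed, then washed three times and given a single 10 μM dose (DMSO control). Supernatants were sampled routinely for RT activity. In the washout arm, compound was removed and cells kept drug-free for an additional 20 days.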

PBMC [7] = assay: Inhibition of Vpu ion channel in 0.05 MOI HIV1 NL4-3 infected in human PBMC cells assessed as viral inhibition measured after 7 days by […]; conditions: Human immunodeficiency virus 1
MDM [8] = assay: Inhibition of Vpu ion channel in 0.001 MOI HIV1 Ba-L infected in 14 days differentiated human MDM cells assessed as viral inhibition by RT assay; assay type: cell-based; set-up: scale not given: the % may be the effect or the level left; conditions: Human immunodeficiency virus 1
In short: (§2)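 MDM differentiated for 7, 10 or 14 days were infected with HIV-1 Ba-L across a range of MOIs, washed three times with PBS and cultured 7 days with 10 μM compound or equal-volume DMSO. On day 7 postinfection, supernatant RT activity was measured (and infectivity on TZM-bl cells). Cell lysates went to real-time PCR for LTR-gag DNA, normalised to albumin copies.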

PBMC [9] = assay: Inhibition of Vpu ion channel in 0.05 MOI HIV1 NL4-3 infected in human PBMC cells assessed as viral inhibition measured at 5 uM after 7 days by […]; conditions: Human immunodeficiency virus 1
MDM [10] = assay: Inhibition of Vpu ion channel in 0.01 MOI HIV1 Ba-L infected in 7 days differentiated human MDM cells assessed as number of gag copy; assay type: cell-based; conditions: Human immunodeficiency virus 1; in short: as §2
MDM [11] = assay: Inhibition of Vpu ion channel in 0.05 MOI HIV1 Ba-L chronically infected in 7-14 days differentiated human MDM cells assessed as viral inhibition at 10 uM after 7 days post treatment measured after 20 days drug washout period; assay type: cell-based; conditions: Human immunodeficiency virus 1; in short: as §1
[12] = (§3) Inhibition of Vpu ion channel in HIV1 Ba-L in human MDM assessed as inhibition of vrius release; set-up: species or system Human immunodeficiency virus 1
In short: (§4)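 Day 14 MDM were infected with HIV-1 Ba-L for 3 h, washed three times and cultured with compound from 10 to 0 μM (0 μM containing matched DMSO). Day 7 supernatants were assayed for RT activity and converted to percent of virus control. EC50 came from nonlinear regression; n = 6 experiments, each in triplicate.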

[13] = system: Human immunodeficiency virus 1; assay: as §3; in short: as §4
MT2 [14] = assay: Inhibition of Vpu ion channel in 0.05 MOI HIV1 NL4-3 infected in MT2 cells assessed as viral inhibition measured at 10 uM after 7 days by […]; conditions: Human immunodeficiency virus 1
[15] = system: Human immunodeficiency virus 1; assay: Antiviral activity against HIV1 Ba-L in human MDM assessed as inhibition integration of virus to host cell genome at 100 nM; assay type: functional, organism-based
MDM [16] = assay: Inhibition of Vpu ion channel in 0.01 MOI HIV1 Ba-L infected in 10 days differentiated human MDM cells assessed as number of gag copy; assay type: cell-based; conditions: Human immunodeficiency virus 1; in short: as §2
MDM [17] = assay: Inhibition of Vpu ion channel in 0.001 MOI HIV1 Ba-L infected in 10 days differentiated human MDM cells assessed as viral inhibition by TZM-bl infectivity assay; assay type: cell-based; conditions: Human immunodeficiency virus 1; in short: as §2
MDM [18] = assay: Inhibition of Vpu ion channel in 0.05 MOI HIV1 Ba-L infected in 14 days differentiated human MDM cells assessed as number of gag copy; assay type: cell-based; conditions: Human immunodeficiency virus 1; in short: as §2
[19] = system: Human immunodeficiency virus 1; assay: Antiviral activity against HIV1 Ba-L […] assessed as inhibition integration of virus to host cell genome at 10 uM; assay type: functional; set-up: scale not given: the % may be the effect or the level left
In short: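 Run in TZM-bl indicator cells (HIV-1 integration activates luciferase), not MDM, infected with HIV-1Ba-L in the presence of BIT225 across 0.3125 to 10 μM. Lysates were given luciferin and light was read on an illuminometer. Percent inhibition of integration was taken relative to DMSO-treated control. Data are from three separate experiments.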

[20] = Selectivity index, ratio of TC50 for human MDM cells to EC50 for HIV1 G-92NG003-G3 infected in human MDM cells; assay type: toxicity, cell-based; conditions: read-out: Selectivity Index
MT2 [21] = assay: Inhibition of Vpu ion channel in 0.05 MOI HIV1 infected in MT2 cells assessed as viral inhibition measured after 7 days by […]; conditions: Human immunodeficiency virus 1
[22] = system: Human immunodeficiency virus 1; assay: Antiviral activity against HIV1 Ba-L in 14 days differentiated human MDM assessed as decrease in intracellular p24 level at 10 uM after 7 days by Western blot analysis; assay type: functional, organism-based
In short: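 Day 14 MDM were chronically infected with HIV-1 Ba-L, then given 10 μM compound or DMSO and harvested on day 28. Lysates with equal total protein (checked by β-actin) were run on a 10% polyacrylamide gel and blotted to nitrocellulose. Blots were probed with HIV-1-seropositive human serum, then HRP anti-human IgG.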

MDM [23] = assay: Inhibition of Vpu ion channel in 0.05 MOI HIV1 Ba-L infected in 10 days differentiated human MDM cells assessed as number of gag copy; assay type: cell-based; conditions: Human immunodeficiency virus 1; in short: as §2
MDM [24] = assay: Inhibition of Vpu ion channel in 0.05 MOI HIV1 Ba-L acutely infected in 14 days differentiated human MDM cells assessed as reverse transcriptase activity after 21 days relative to control; assay type: cell-based; conditions: Human immunodeficiency virus 1
In short: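 Day 14 MDM were acutely infected with HIV-1 Ba-L at MOI 0.05 for 3 h, washed three times with PBS, then cultured a further 7 days in DMEM10+ with 10 μM compound or equal DMSO. Virus release was measured as supernatant RT activity on day 21 of culture, relative to DMSO controls.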

MDM [25] = assay: Inhibition of Vpu ion channel in 0.05 MOI HIV1 Ba-L chronically infected in 10-14 days differentiated human MDM cells assessed as viral inhibition after 5 days post treatment relative to control; assay type: cell-based; conditions: Human immunodeficiency virus 1; in short: as §1
PM1 = assay: Inhibition of Vpu ion channel in 0.05 MOI HIV1 NL4-3 infected in PM1 cells assessed as viral inhibition measured at 10 uM after 7 days by […]; conditions: Human immunodeficiency virus 1
[26] = Inhibition of Vpu ion channel in HIV1 98IN017 in human MDM assessed as inhibition of vrius release; set-up: species or system Human immunodeficiency virus 1

Cn1cc(-c2cccc3cc(C(=O)NC(=N)N)ccc23)cn1
EC50 [1]: 14.4 µM | Activity [2]: Non-toxic | selectivity ratio [3]: 4.8 | EC50 [4]: 1.9 µM | selectivity ratio [5]: 111 | inhibition (MDM [6]): 60.7% | inhibition (PBMC [7]): 95.8% | Activity (MDM [8]): 77% | inhibition (PBMC [9]): 25.7% | Activity (MDM [10]): 1160 | Activity (MDM [11]): inactive | EC50 [12]: 2.25 µM | Activity [13]: Dose-dependent effect | inhibition (MT2 [14]): 24% | Activity [15]: Active | Activity (MDM [16]): 1380 | inhibition (MDM [17]): 98.1% | Activity (MDM [18]): Active | Activity [19]: 6% | selectivity ratio [20]: 131 | inhibition (MT2 [21]): 38.8% | Activity [22]: Active | Activity (MDM [23]): Active | Activity (MDM [24]): < 6 U/ml | inhibition (MDM [25]): 91.5% | inhibition (PM1): 21% | EC50 [26]: 42.2 µM
